Assay results taken from PubChem BioAssay.
Inconclusive results are not listed.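 Rule for the calls, unless noted: active = growth inhibition above 25% in both replicates, a cutoff set 3 SD above the mean; inconclusive = above 25% in only one replicate; inactive = the rest.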

Assays:
[1] = S. cerevisiae growth inhibition in permissive medium (OD615), pilot counter-assay for S. cerevisiae lifespan shortening project, permissive growth control (AID 705); settings: OD615, 24 h, at 10 µM, hits give high values
Method in brief: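 System: Engineered DeaD yeast | Buffer or medium: SC raffinose/galactose permissive medium | Doses: 10 µM single dose, 0.25% DMSO | Times: 24 h exposure, 30 °C | Measured by: OD615 turbidity read | Read-out: Yeast growth inhibition indicated by reduced 24 h OD615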

[2] = S. cerevisiae growth inhibition in restrictive medium, OD615, pilot screen, restrictive growth control, yeast lifespan reduction project (AID 706;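 active = growth inhibition above a set limit, 3 SD over mean compound inhibition, in both replicates, cut at about 43% in these data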;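 note: modified DeaD lifespan yeast strain shifted to restrictive glucose medium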); settings: OD615, 48 h, at 10 µM, hits give high values
Method in brief: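 Assay system: engineered S. cerevisiae DeaD strain; Buffer or medium: CSMM-D glucose medium; Dosing: 10 µM compound, 0.25% DMSO; Times: cell pre-growth 4 h, compound exposure 48 h, 30 °C; Detection: absorbance (optical density) measured at 615 nm.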

[3] = doxorubicin toxicity protection in MRP-1 cells – H69AR cells, CellTiter-Glo, duplicate, MRP-1 activator project, pilot screen (AID 807;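 active = viability increase at or above a cutoff of the median across tested compounds plus 3 SD, cut at about 8.5% in these data, passing the limit was not always enough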;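 note: compound pretreatment 18-22 h then 72 h combined with doxorubicin; 0% = doxorubicin alone and 100% = vehicle without doxorubicin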); settings: H69AR viability with doxorubicin, CellTiter-Glo luminescence; at 10 µM; hits give high values
[4] = viability of HCT116 without oncogenic beta-catenin – human colon tumor cells, pilot screen (AID 823;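 active = cell viability at or below a set limit in both duplicate runs, the limit being the all-compound median minus 4 SD, cut at about 23% in these data, passing the limit was not always enough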;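 note: 0% = wells killed by 20 µM Hyamine and 100% = untreated DMSO cell wells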); settings: HCT116 beta-catenin knockout viability, CellTiter-Glo, 60 h; at 10 µM; hits give low values
[5] = viability of PTEN-null HCT116 cells – cell-based, HCT116 clonal line, CellTiter-Glo, pilot screen (AID 824;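 active = viability at or below 27.92% in each of two runs, the all-compound median minus 4 SD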;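 note: 0% = 20 µM Hyamine control and 100% = vehicle cell control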); settings: HCT116 PTEN-deleted viability, 60 h, at 10 µM, hits give low values
[6] = RAM signaling pathway blockade in yeast – S. cerevisiae, Pdr1DBD-CYC8 efflux-inhibited sensitized strain, primary screen (AID 1298;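 active = RAM network inhibition above 8.4% in each of two replicates, 3 SD over the compound average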;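 note: 0% = DMSO untreated cells without growth and 100% = 10 µM 1-NA-PP1 full growth; higher means more yeast growth rescued from 5-FOA killing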); settings: S. cerevisiae cbk1-as DSE1-URA3 strain, 5-FOA growth OD615, 2 d; at 50 µM; hits give high values

O=C(CSc1nnc(Cn2c(=O)sc3ccccc32)n1-c1ccccc1)N1CCCC1
inactive: growth inhibition [1] -8.58% | growth inhibition [2] -14.4% | viability increase [3] -1.4% | viability [4] 97.1% | viability [5] 97% | RAM network inhibition [6] 2.12%

COc1ccc(C(=O)CSc2nnc(-c3ccccc3)o2)cc1
inactive: growth inhibition [1] 4.92% | growth inhibition [2] 15.3% | viability increase [3] -0.88% | viability [4] 95.6% | viability [5] 88.8% | RAM network inhibition [6] 7.56%

CCCCn1c(CNC(C)=O)nc2ccccc21
inactive: growth inhibition [1] -2.36% | growth inhibition [2] 0.94% | viability increase [3] -1.24% | viability [4] 98.1% | viability [5] 100% | RAM network inhibition [6] 1.93%

COc1ccc(C(=O)c2oc3ccc(Br)cc3c2NC(C)=O)cc1
inactive: growth inhibition [1] -2.44% | growth inhibition [2] -3.18% | viability increase [3] -3.96% | viability [4] 97.7% | viability [5] 104% | RAM network inhibition [6] 1.07%

CCCSc1nc2c(cnn2-c2ccccc2)c(=O)[nH]1
inactive: growth inhibition [1] -12.6% | growth inhibition [2] -17.8% | viability increase [3] -0.89% | viability [4] 105% | viability [5] 95.7% | RAM network inhibition [6] -0.83%

CCCc1cc(C(=O)NCCc2ccc(OC)c(OC)c2)no1
inactive: growth inhibition [1] 1.33% | growth inhibition [2] 4.92% | viability increase [3] -1.89% | viability [4] 106% | viability [5] 97.2% | RAM network inhibition [6] 3.29%

COc1cc(C(=O)NCCc2cn3ccc(C)cc3n2)cc(OC)c1OC
inactive: growth inhibition [1] -4.97% | growth inhibition [2] 4.06% | viability increase [3] -4.28% | viability [4] 96.5% | viability [5] 95.9% | RAM network inhibition [6] 2.94%

O=C(CSc1nc2ccccc2o1)NCc1ccc2c(c1)OCO2
inactive: growth inhibition [1] -8.6% | growth inhibition [2] -2.3% | viability increase [3] 4.28% | viability [4] 94.8% | viability [5] 83.9% | RAM network inhibition [6] 2.68%

Cc1cc(NC(=O)CSc2nc3c(c(=O)n2CCc2ccccc2)SC(C)C3)no1 (configuration not stated)
inactive: growth inhibition [1] -12.6% | growth inhibition [2] -12.3% | viability increase [3] -1.68% | viability [4] 89.5% | viability [5] 96.6% | RAM network inhibition [6] 5.21%

Cc1ccc(CN2CCNC(=O)C2CC(=O)O)cc1 (configuration not stated)
inactive: growth inhibition [1] 2.7% | growth inhibition [2] -8.03% | viability increase [3] -1.2% | viability [4] 97.3% | viability [5] 92.4% | RAM network inhibition [6] 0.83%

COc1ccc(-n2c(SCC(=O)Nc3nccs3)nc3c(c2=O)SCC3)cc1
inactive: growth inhibition [1] -1.01% | growth inhibition [2] -11.5% | viability increase [3] -3.87% | viability [4] 93.2% | viability [5] 84.6% | RAM network inhibition [6] 5.95%

Cc1cccc(-c2nc(CS(=O)CC(=O)N3CCN(C)CC3)c(C)o2)c1 (configuration not stated)
inactive: growth inhibition [1] -8.17% | growth inhibition [2] -8.82% | viability increase [3] -1.78% | viability [4] 95.9% | viability [5] 99.5% | RAM network inhibition [6] 2.3%

Cc1ccc2oc(-c3ccc(NC(=O)CC(C)C)cc3)nc2c1
inactive: growth inhibition [1] -9.28% | growth inhibition [2] -6.46% | viability increase [3] -0.39% | viability [4] 102% | viability [5] 92.6% | RAM network inhibition [6] 7.81%

CN(CC(=O)N1CCc2ccccc2C1)S(=O)(=O)c1ccc2c(c1)c(=O)n(C)c(=O)n2C
inactive: growth inhibition [1] -12.3% | growth inhibition [2] -9.22% | viability increase [3] -3.24% | viability [4] 98.4% | viability [5] 90.2% | RAM network inhibition [6] 5.95%

O=C(c1cccs1)N(C(=O)c1cccs1)c1ccccn1
inactive: growth inhibition [1] -5.4% | growth inhibition [2] -6.32% | viability increase [3] -1.11% | viability [4] 96.8% | viability [5] 102% | RAM network inhibition [6] 4.17%

O=C(CSc1nc2c([nH]c3ccccc32)c(=O)n1-c1ccccc1)N1CCOCC1
inactive: growth inhibition [1] -7.05% | growth inhibition [2] -18.6% | viability increase [3] -6.19% | viability [4] 93.6% | viability [5] 87% | RAM network inhibition [6] 5.28%

Cc1cc2cc(CNC(=O)c3ccc(S(=O)(=O)N4CCOCC4)cc3)ccc2[nH]1
inactive: growth inhibition [1] -5.21% | growth inhibition [2] -10.8% | viability increase [3] 0.86% | viability [4] 99.5% | viability [5] 96.2% | RAM network inhibition [6] 5.69%

COCCCNc1nc2c(c(=O)[nH]c(=O)n2C)n1CC(O)COc1ccccc1C (configuration not stated)
inactive: growth inhibition [1] -1.92% | growth inhibition [2] -7.5% | viability increase [3] -2.64% | viability [4] 98.9% | viability [5] 101% | RAM network inhibition [6] 3.44%

Cc1cc(Nc2cccc(Cl)c2)n2ncnc2n1
inactive: growth inhibition [1] -2.62% | growth inhibition [2] 7.42% | viability increase [3] -2.08% | viability [4] 95.9% | viability [5] 98.7% | RAM network inhibition [6] 1.67%

C=CCn1c(SCC(=O)c2cccs2)nc2sc(CC)cc2c1=O
inactive: growth inhibition [1] -5.62% | growth inhibition [2] 5.1% | viability increase [3] -1.39% | viability [4] 76.8% | viability [5] 83.3% | RAM network inhibition [6] 7.45%

Cc1ccc(NC(=O)CSc2nnc(Cn3c(=O)sc4ccccc43)n2C)cc1
inactive: growth inhibition [1] -5.8% | growth inhibition [2] -12.1% | viability increase [3] -1.58% | viability [4] 93.6% | viability [5] 96.4% | RAM network inhibition [6] 8.73%

Cc1cc(Nc2ccc(C)c(Br)c2)n2nc(C)nc2n1
inactive: growth inhibition [1] -12.9% | growth inhibition [2] 10.4% | viability increase [3] -5% | viability [4] 92.1% | viability [5] 92.8% | RAM network inhibition [6] 3.87%

Cc1ccc(C2CC(=O)NC(SCCC(C)C)=C2C#N)cc1 (configuration not stated)
inactive: growth inhibition [1] -9.08% | growth inhibition [2] -2.19% | viability increase [3] -4.1% | viability [4] 96.8% | viability [5] 78.9% | RAM network inhibition [6] 9.74%

COc1ccccc1OCC(O)CN1C(=O)NC(C)(C)C1=O (configuration not stated)
inactive: growth inhibition [1] -7.73% | growth inhibition [2] -7.44% | viability increase [3] -0.34% | viability [4] 93.4% | viability [5] 91.6% | RAM network inhibition [6] 2.29%

CCSC(C)CC1C/C(=N/O)c2c(CC)noc2C1 (configuration not stated)
inactive: growth inhibition [1] -0.005% | growth inhibition [2] -4.39% | viability increase [3] 5.22% | viability [4] 93.6% | viability [5] 94.2% | RAM network inhibition [6] 0.17%

CCOc1ccc(-n2nnc3c(=O)n(CC(=O)c4ccccc4)cnc32)cc1
inactive: growth inhibition [1] -2.31% | growth inhibition [2] 1.56% | viability increase [3] 0.38% | viability [4] 101% | viability [5] 97% | RAM network inhibition [6] 3.09%

O=c1c2ccccc2nc2c3ccccc3ncn12
inactive: growth inhibition [1] -15.1% | growth inhibition [2] -15.2% | viability increase [3] -0.34% | viability [4] 103% | viability [5] 101% | RAM network inhibition [6] 6.01%

COC(=O)c1nnc(-c2ccccc2)c(-c2ccccc2)n1
inactive: growth inhibition [1] -20.7% | growth inhibition [2] -24.7% | viability increase [3] -1.82% | viability [4] 104% | viability [5] 99.5% | RAM network inhibition [6] 9.17%

CC(=O)NCc1cn2c(C)csc2n1
inactive: growth inhibition [1] -16.9% | growth inhibition [2] -3.26% | viability increase [3] -3.88% | viability [4] 98.1% | viability [5] 90% | RAM network inhibition [6] 3.01%

Cc1cc2cc(CNC(=O)C3CCCC3)ccc2n1C
inactive: growth inhibition [1] -3.94% | growth inhibition [2] -10.2% | viability increase [3] 0.45% | viability [4] 103% | viability [5] 91% | RAM network inhibition [6] 2.97%

CCOC(=O)N1CCN(C(=O)c2ccc(N3C(=O)c4ccccc4C3=O)cc2)CC1
inactive: growth inhibition [1] -3.96% | growth inhibition [2] -15.2% | viability increase [3] -2.58% | viability [4] 99% | viability [5] 93.6% | RAM network inhibition [6] 4.06%

Cn1c(C(C#N)/C(=N\S(=O)(=O)c2cccs2)c2ccccc2)nc2ccccc21 (configuration not stated)
inactive: growth inhibition [1] -17.5% | growth inhibition [2] -19.6% | viability increase [3] -1.15% | viability [4] 95.5% | viability [5] 94.7% | RAM network inhibition [6] 6.16%

CCOC(=O)c1c(C)[nH]c(C(=O)COc2ccc3c(c2)OCO3)c1C
inactive: growth inhibition [1] 1.84% | growth inhibition [2] -1.24% | viability increase [3] -2.79% | viability [4] 91.2% | viability [5] 87.5% | RAM network inhibition [6] 5.07%

C=CCOC(=O)c1sc(NC(=O)c2ccco2)nc1C
inactive: growth inhibition [1] -13.2% | growth inhibition [2] -5.04% | viability increase [3] -1.25% | viability [4] 94% | viability [5] 84.6% | RAM network inhibition [6] 1.63%

COc1ccc(CCn2c(N)c(S(=O)(=O)c3cccs3)c3nc4ccccc4nc32)cc1OC
inactive: growth inhibition [1] -4.55% | growth inhibition [2] -27.6% | viability increase [3] -2.53% | viability [4] 91.6% | viability [5] 85.1% | RAM network inhibition [6] 8.59%

Cn1c(Cn2c(=O)sc3ccccc32)nnc1SCC(=O)Nc1ccc(F)cc1
inactive: growth inhibition [1] -6.3% | growth inhibition [2] -13.1% | viability increase [3] -0.7% | viability [4] 105% | viability [5] 97.8% | RAM network inhibition [6] 5.95%

CN1C(=O)CSc2ccc(C(=O)O)cc21
inactive: growth inhibition [1] 0.925% | growth inhibition [2] -1.22% | viability increase [3] -0.35% | viability [4] 100% | viability [5] 100% | RAM network inhibition [6] -0.62%
